Measured values from different studies.
Compare with care: the assays were run in different laboratories.

| SMILES | target or system | test | test system | setting | measurement | value |
| --- | --- | --- | --- | --- | --- | --- |
| Oc1cccc(C2CCCN(CCc3c[nH]c4ccccc34)C2)c1 (centres unmarked) | HEK293 | cell growth or viability | – | – | IC50 | > 10 µM |
| c1ccc(-c2ccc(C(c3ccccc3)n3ccnc3)cc2)cc1 (centres unmarked) | Vesicular stomatitis virus | viral entry, inhibitor | Vero C1008 | pseudovirus | IC50 | 30 to 40 µM |
| [H]/N=C(/N)N[C@H]1[C@H](O)[C@@H](O)[C@H](O[C@@H]2O[C@@H](C)[C@](O)(C=O)[C@H]2O[C@@H]2O[C@@H](CO)[C@H](O)[C@@H](O)[C@@H]2NC)[C@@H](N/C(N)=N\[H])[C@@H]1O | Mycobacterium avium | microbial growth | ATCC25291 | – | MIC | 12.5 µg/mL |
| Cc1ccc(-c2nc3ccc(C)cn3c2CC(=O)N(C)C)cc1 | Mycobacterium avium | microbial growth | – | 6 days | MIC | > 50 µM |
| Cc1cccc2c(CNCC3(N4CCCC4)COC3)c[nH]c12 | GBM6 | cell growth or viability | – | 30 µM, 48 h | viability | 60.4% |
| COc1cc(C)[nH]c(=O)c1CNC(=O)c1c(C)n([C@H](C)C2CCN(CC(F)(F)F)CC2)c2ccccc12 | KARPAS-422 | cell growth or viability | – | 8 days | GI50 | 0.39 µM |
| O=C(NC1CCC(CN2CCC(c3c[nH]c4ccccc34)CC2)CC1)c1[nH]c(=O)[nH]c(=O)c1F (centres unmarked) | HEK293 | cell growth or viability | – | – | IC50 | > 10 µM |
| O=c1c2ccccc2[se]n1-c1ccccc1 | HEK293 | cell growth or viability, MTT | – | 250 µM, 72 h | inhibition | 64% |
| Cc1ccc2c(CNCC3(N4CCCC4)COC3)c[nH]c2c1 | GBM6 | cell growth or viability | – | 30 µM, 48 h | viability | 60.6% |
| N.N.[Cl][Pt][Cl] | SK-MEL-28 | cell growth or viability, resazurin | – | dark | EC50 | 3.38 µM |
| COc1ccc(OC)c(C=CC(=O)NC2CCC(CN3CCC(c4c[nH]c5ccccc45)CC3)CC2)c1 (centres unmarked) | HEK293 | cell growth or viability | – | – | IC50 | > 10 µM |
| COc1nc2ccc(Br)cc2cc1[C@@H](c1ccccc1)[C@@](O)(CCN(C)C)c1cccc2ccccc12 | Mycolicibacterium phlei | microbial growth | – | – | MIC | 0.05 µg/mL |
| O=C(NC1CCC(CN2CCC(c3c[nH]c4ccccc34)CC2)CC1)c1cn(Cc2ccccc2)c2ccccc12 (centres unmarked) | HEK293 | cell growth or viability | – | – | IC50 | > 10 µM |
| C#C[C@]1(O)CC[C@H]2[C@@H]3CCc4cc(O)ccc4[C@H]3CC[C@@]21C | Vesicular stomatitis virus | viral entry, inhibitor | Vero C1008 | pseudovirus | IC50 | 25 to 70 µM |
